Assay [1] concerns A549. Description: Growth inhibition of human A549 cells at 50 uM after 48 hrs by MTT assay. The note with it: A549, 48 h, read-out: GI. The assay is classed as functional. An outline of the steps: (§1)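 Cells from ECACC are kept in RPMI-1640 with 10% FCS and 1% penicillin at 37 °C in 5% CO2. They are seeded at 3×10^3 cells/well and dosed after 24 h from filter-sterilized DMSO stocks, then treated for 48 h. MTT (2.5 mg/mL in PBS) is added, formazan is dissolved in DMSO, and A570 is read. Viability is given as % of untreated.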
A general note: Tetrazolium assays rely on reduction of a dye to a coloured formazan, in cell work by metabolically active cells.

The subject of assay [2] is Escherichia coli. In words: Antibacterial activity against Escherichia coli MTCC 1652 after 24 hrs by tube dilution method. The assay is classed as functional.
Assay [3] relates to HCT-116. Description: Growth inhibition of human HCT116 cells after 48 hrs by MTT assay. The class given is functional, cell-based. An outline of the steps:
as §1

The test system of assay [4] is Staphylococcus aureus. In words: Antibacterial activity against Staphylococcus aureus MTCC 2901 after 24 hrs by tube dilution method. The class given is functional.
Assay [5] has as its system A549. In words: Growth inhibition of human A549 cells after 48 hrs by MTT assay. The class given is functional, cell-based. An outline of the steps: as §1
Assay [6] deals with MCF7. Description: Growth inhibition of human MCF7 cells at 50 uM after 48 hrs by MTT assay. The class given is functional. The note with it: MCF7, 48 h, read-out: GI. The essentials: as §1
In assay [7] the test system is Bacillus subtilis. In words: Antibacterial activity against Bacillus subtilis MTCC 2063 after 24 hrs by tube dilution method. The class given is functional.
The subject of assay [8] is Aspergillus niger. In words: Antifungal activity against Aspergillus niger MTCC 8184 after 7 days by tube dilution method. The class given is functional. The essentials: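 Tube (serial) dilution MIC in Sabouraud dextrose broth I.P., 25 °C for 7 days. Results are recorded as MIC and reported as pMIC in mM.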
Assay [9] relates to MCF7. In words: Growth inhibition of human MCF7 cells at 10 uM after 48 hrs by MTT assay. The note with it: MCF7, 48 h, read-out: GI. The assay is classed as functional. The essentials:
as §1

The subject of assay [10] is A549. Description: Growth inhibition of human A549 cells at 10 uM after 48 hrs by MTT assay. The assay is classed as functional. The note with it: A549, 48 h, read-out: GI. An outline of the steps: as §1
In assay [11] the test system is Candida albicans. Description: Antifungal activity against Candida albicans MTCC 227 after 48 hrs by tube dilution method. The assay is classed as functional.
In assay [12] the test system is MCF7. In words: Growth inhibition of human MCF7 cells after 48 hrs by MTT assay. The assay is classed as functional, cell-based. The essentials: as §1
Assay [13] has as its system HCT-116. In words: Growth inhibition of human HCT116 cells at 10 uM after 48 hrs by MTT assay. The assay is classed as functional. The note with it: HCT-116, 48 h, read-out: GI. An outline of the steps:
as §1

In assay [14] the test system is PC-3. Description: Growth inhibition of human PC3 cells at 10 uM after 48 hrs by MTT assay. To be noted: PC-3, 48 h, read-out: GI. The assay is classed as functional. An outline of the steps:
as §1

Assay [15] has as its system HCT-116. Description: Growth inhibition of human HCT116 cells at 50 uM after 48 hrs by MTT assay. The assay is classed as functional. The note with it: HCT-116, 48 h, read-out: GI. The essentials:
as §1

The test system of assay [16] is PC-3. Description: Growth inhibition of human PC3 cells at 50 uM after 48 hrs by MTT assay. The assay is classed as functional. To be noted: PC-3, 48 h, read-out: GI. The essentials: as §1
Assay [17] concerns MCF7. In words: Growth inhibition of human MCF7 cells at 1 uM after 48 hrs by MTT assay. The assay is classed as functional. The note with it: MCF7, 48 h, read-out: GI. An outline of the steps:
as §1

Assay [18] relates to PC-3. Description: Growth inhibition of human PC3 cells at 1 uM after 48 hrs by MTT assay. The assay is classed as functional. The note with it: PC-3, 48 h, read-out: GI. An outline of the steps: as §1
For assay [19], the system named is A549. Description: Growth inhibition of human A549 cells at 1 uM after 48 hrs by MTT assay. The assay is classed as functional. To be noted: A549, 48 h, read-out: GI. An outline of the steps: as §1
The test system of assay [20] is A549. In words: Growth inhibition of human A549 cells at 20 uM after 48 hrs by MTT assay. The assay is classed as functional. The note with it: A549, 48 h, read-out: GI. The essentials:
(§2)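 Cells from ECACC, grown in RPMI-1640 with 10% FCS and 1% penicillin, 37 °C, 5% CO2. Seeded at 3×10^3 cells/well in 100 µL medium. Compounds added 24 h later from filter-sterilized DMSO stocks. MTT (2.5 mg/mL in PBS, 20 µL) added, then at least 4 h incubation. Formazan dissolved in DMSO after 48 h treatment, absorbance read at 570 nm. Results given as % viable cells versus untreated.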

Assay [21] relates to HCT-116. In words: Growth inhibition of human HCT116 cells at 20 uM after 48 hrs by MTT assay. The class given is functional. To be noted: HCT-116, 48 h, read-out: GI. The essentials: as §2

Each structure is given as a SMILES string.

For the compound `Fc1ccc(C2=NC(c3ccccc3)c3c(ccc4ccccc34)O2)cc1` (stereo not drawn), the inhibition of growth at 50 µM in assay [1] amounted to 50%; in assay [6] it was 51%; in [15], 56%; in [16] it was 39%. Further, the “-logMIC” value in [2] turned out to be 2.35; in assay [4] it was 1.75; in [7] it was 2.05; in [8] it was 1.45; in [11] it was 1.75. The “growth inhibition (GI)” value in assay [3], in assay [5] and in assay [12] was “Dose-dependent effect” each time. The inhibition of growth at 10 µM in assay [9] was 29%; in assay [10] it was 18%; in assay [13], 12%; in [14], 14%.
Take `Fc1ccc(C2=NC(c3ccc(F)cc3)c3c(ccc4ccccc34)O2)cc1` (stereo not drawn): the inhibition of growth at 50 µM was determined as 50% in assay [1], 50% in assay [6], 51% in [15] and 29% in assay [16]. The “-logMIC” value is reported as 1.47 in assay [2]; 2.07 in assay [4]; 1.77 in assay [7]; 1.47 in assay [8]; 1.77 in assay [11]. Also, the “growth inhibition (GI)” value in assay [3], in assay [5] and in assay [12] was “Dose-dependent effect” throughout. The inhibition of growth at 10 µM in assay [9] was found to be 36%; in [10], 20%; in [13] it was 5%; in assay [14], 22%.
For the compound `CO[C@@]12[C@H](COC(N)=O)C3=C(C(=O)C(C)=C(N)C3=O)N1C[C@@H]1N[C@@H]12` [MITOMYCIN], the inhibition of growth at 1 µM came out at 82% in [17], 70% in [18] and 70% in assay [19].
As to `Cc1ccc(C2N=C(c3ccc(Cl)cc3)Oc3ccc4ccccc4c32)cc1` (stereo not drawn), the inhibition of growth at 50 µM in assay [1] was 28%; in [6], 37%; in assay [15] it was 6%; in assay [16] it was 13%. The “-logMIC” value in assay [2] came out at 0.88; in assay [4], 1.49; in [7], 1.79; in [8], 1.49; in [11] it was 1.79. Also, the inhibition of growth at 10 µM in assay [9] worked out at 21%; in [10] it was 16%; in [13], 3%; in assay [14], 8%.
In the case of `Cc1ccc(C2N=C(c3ccc(F)cc3)Oc3ccc4ccccc4c32)cc1` (stereo not drawn), the inhibition of growth at 50 µM in [1] was 44%; in assay [6] it was 44%; in assay [15] it was 23%; in assay [16], 19%. Moreover, the “-logMIC” value came out at 2.07 in assay [2]; 1.47 in assay [4]; 2.07 in [7]; 1.47 in assay [8]; 1.77 in assay [11]. Besides, the inhibition of growth at 10 µM was determined as 20% in assay [9], 16% in [10], 18% in [13] and 5% in assay [14].
`O=c1[nH]cc(F)c(=O)[nH]1` [FLUOROURACIL]: the inhibition of growth at 20 µM in [20] was 79%; in [21] it was 78%.

These data come from ChEMBL document CHEMBL2086288, “Synthesis, antimicrobial and cytotoxicity study of 1,3-disubstituted-1H-naphtho[1,2-e][1,3]oxazines” (2012).
